Source: ChEMBL document CHEMBL1123062, “Relationship between structure and antineoplastic activity of (arylsulfonyl)hydrazones of 4-pyridinecarboxaldehyde” (1985)

What was measured:
P388 [1] = experiment: Compound was evaluated for antitumor activity in mice (control group) bearing P388 leukemic cells from average survival time; assay type: functional, Mus musculus
In short: (§1)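 Ascites forms of Sarcoma 180 or P388 leukemia carried in CDF-1 mice. Recipients were implanted from donors with 7-day tumor growth. Compound given once daily for six consecutive days starting 24 h after implantation, with a tested range of 50–200 mg/kg per day. Hydrochloride salt solutions were adjusted to pH 6.5–7.0. Survival time was averaged, days ± SE. Body weight was tracked as a toxicity indicator.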

P388 [2] = experiment: Compound was evaluated for antitumor activity in mice bearing P388 leukemic cells from average survival time; assay type: functional, Mus musculus; in short: as §1
P388 [3] = experiment: Compound was evaluated for average change in body weight from onset to the termination of drug therapy in mice bearing P388 leukemic cells; assay type: functional, Mus musculus
In short: (§2)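 Ascitic Sarcoma 180 or P388 leukemia carried in CDF-1 mice; recipients transplanted from donors bearing 7-day tumors. Compound given once daily for six consecutive days from 24 h after implantation, over 50–200 mg/kg per day; hydrochloride salt solutions adjusted to pH 6.5–7.0. Mice weighed; % body-weight change onset to end of therapy taken as host toxicity; maximum effective daily dose reported from survival prolongation.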

P388 [4] = experiment: Maximum effective daily dose required to inhibit the tumors of P388 leukemia; assay type: functional, Mus musculus; in short: as §2
Mus musculus [5] = species: Mus musculus; experiment: Ratio of average survival time of treated to control mice bearing P388 leukemia; assay type: functional
In short: (§3)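 In CDF-1 mice bearing ascitic P388 leukemia or Sarcoma 180 from 7-day donors, dosing ran once daily for six days from 24 h post-implant (range 50–200 mg/kg/day; HCl salts adjusted to pH 6.5–7.0). % T/C was the average survival time of treated over control animals × 100, reported at the maximum effective daily dose.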

Mus musculus [6] = species: Mus musculus; experiment: Ratio of average survival time of treated to control mice bearing sarcoma 180 ascites cells; assay type: functional; in short: as §3
Mus musculus [7] = species: Mus musculus; experiment: Average change in body weight from onset to the termination of drug therapy in mice bearing sarcoma 180 ascites cells; assay type: functional; in short: as §2
[8] = Maximum effective daily dose required to inhibit the tumors of sarcoma 180 ascites cells; assay type: functional, Mus musculus; in short: as §2
[9] = Compound was evaluated for antitumor activity in mice bearing sarcoma 180 ascites cells and average survival time; assay type: functional, Mus musculus; in short: as §1
[10] = Compound was evaluated for antitumor activity in mice (control group) bearing sarcoma 180 ascites cells and average survival time; assay type: functional, Mus musculus; in short: as §1
[11] = Compound was evaluated for antitumor activity in mice (control group) bearing sarcoma 180 ascites cells from average survival time; assay type: functional, Mus musculus; in short: as §1
[12] = Compound was evaluated for antitumor activity in mice bearing sarcoma 180 ascites cells from average survival time; assay type: functional, Mus musculus; in short: as §1
P388 [13] = experiment: Compound was evaluated for antitumor activity in mice bearing P388 leukemic cells, and average change in body weight from onset to the termination of drug therapy; assay type: functional, Mus musculus; in short: as §2
[14] = Compound was evaluated for average change in body weight from onset to the termination of drug therapy in mice bearing sarcoma 180 ascites cells; assay type: functional, Mus musculus; in short: as §2
P388 [15] = experiment: Compound was evaluated for antitumor activity in mice (control group) bearing P388 leukemic cells and average survival time; assay type: functional, Mus musculus; in short: as §1
P388 [16] = experiment: Compound was evaluated for antitumor activity in mice bearing P388 leukemic cells and average survival time; assay type: functional, Mus musculus; in short: as §1
P388 [17] = experiment: Compound was evaluated for antitumor activity in mice bearing P388 leukemic cells, and average change in body weight from onset to the termination of therapy; assay type: functional, Mus musculus; in short: as §2

Row | Structure (SMILES) | Time (P388 [1]) [days] | Time (P388 [2]) [days] | Weight change (P388 [3]) [%] | Dose (P388 [4]) [mg/kg] | T/C (Mus musculus [5]) [%] | T/C (Mus musculus [6]) [%] | Weight change (Mus musculus [7]) [%] | Dose [8] [mg/kg] | Time [9] [days] | Time [10] [days] | Time [11] [days] | Time [12] [days] | Weight change (P388 [13]) [%] | Change of weight [14] [%] | Time (P388 [15]) [days] | Time (P388 [16]) [days] | Weight change (P388 [17]) [%]
1 | Cc1cc(C)c(S(=O)(=O)N/N=C/c2ccc([N+](=O)[O-])cc2)c(C)c1.Cl | 14.2 | 17.2 | -3.5 | 150 | 121 | 231 | -10.2 | 100 | 26.4 | 11.4 | – | – | – | – | – | – | –
2 | Cc1ccc(S(=O)(=O)N/N=C/c2ccc([N+](=O)[O-])cc2)cc1.Cl | 14.2 | 15.2 | -3 | 200 | 107 | 197 | -17.4 | 100 | – | – | 15 | 29.6 | – | – | – | – | –
3 | COc1ccc(S(=O)(=O)N/N=C/c2ccncc2)cc1OC.Cl | 14.8 | 17.6 | – | 100 | 119 | 278 | -9.1 | 200 | – | – | 11.8 | 32.8 | -3 | – | – | – | –
4 | C/C(=N\NS(=O)(=O)c1c(C)cc(C)cc1C)c1ccncc1 | – | – | – | – | – | 123 | – | 100 | – | – | 16.8 | 20.6 | – | 3.2 | – | – | –
5 | COc1ccc(S(=O)(=O)N/N=C/c2ccc([N+](=O)[O-])cc2)cc1.Cl | – | – | -5.7 | 200 | 99 | 159 | -19 | 100 | 23.8 | 15 | – | – | – | – | 14.8 | 14.6 | –
6 | COc1ccc(S(=O)(=O)N/N=C/c2ccncc2)cc1.Cl | – | – | 0.7 | 150 | 123 | 218 | -10.7 | 100 | 31 | 14.2 | – | – | – | – | 14.6 | 18 | –
7 | Cc1ccc(S(=O)(=O)N/N=C/c2ccncc2)cc1.Cl | – | – | – | 150 | 118 | 249 | -14.5 | 100 | 36.4 | 14.6 | – | – | – | – | 14.6 | 17.2 | -7.6
8 | Cc1cc(C)c(S(=O)(=O)N/N=C/c2ccncc2)c(C)c1.Cl | – | – | -2.2 | 100 | 129 | 239 | -8.4 | 50 | 34 | 14.2 | – | – | – | – | 14.6 | 18.8 | –
9 | Cl.O=[N+]([O-])c1ccc(/C=N/NS(=O)(=O)c2ccccc2)cc1 | – | – | – | 150 | 104 | 182 | -12.1 | 150 | 20.8 | 11.4 | – | – | – | – | 14.2 | 14.8 | -0.1
10 | O=[N+]([O-])c1ccc(/C=N/NS(=O)(=O)c2ccc(Cl)cc2)cc1 | – | – | -2.4 | 200 | 107 | 189 | -16 | 100 | 28.4 | 15 | – | – | – | – | 14.2 | 15.2 | –
11 | CN(/N=C/c1ccncc1)S(=O)(=O)c1ccc(Cl)cc1.Cl | – | – | – | – | – | 110 | -4.2 | 100 | – | – | 14.6 | 16 | – | – | – | – | –
12 | Cl.O=S(=O)(N/N=C/c1ccncc1)c1ccccc1 | 14.6 | 18 | -3.1 | 150 | 123 | 225 | -8.6 | 100 | 32 | 14.2 | – | – | – | – | – | – | –
13 | CC(=O)Nc1ccc(S(=O)(=O)N/N=C/c2ccncc2)cc1.Cl | 14.6 | 17.6 | – | 150 | 121 | 288 | -5.2 | 150 | – | – | 11.8 | 34 | – | – | – | – | -3.1
14 | Cc1ccc(S(=O)(=O)N/N=C/c2ccncc2)cc1 | – | – | – | – | – | 222 | -16.7 | 100 | – | – | 14.6 | 32.4 | – | – | – | – | –
15 | Cl.O=[N+]([O-])c1ccc(S(=O)(=O)N/N=C/c2ccncc2)cc1 | – | – | – | 200 | 128 | 328 | -8.1 | 75 | 37.4 | 11.4 | – | – | – | – | 13.8 | 17.6 | -7.5
16 | CC(C)c1cc(C(C)C)c(S(=O)(=O)N/N=C/c2ccncc2)c(C(C)C)c1.Cl | – | – | – | 200 | 123 | 262 | -3.1 | 200 | 31 | 11.8 | – | – | – | – | 13.8 | 17 | -0.9
17 | Cl.O=S(=O)(N/N=C/c1ccncc1)c1ccc(Cl)cc1 | 14.8 | 16.6 | – | 200 | 112 | 242 | -5.4 | 150 | – | – | 11.8 | 28.6 | – | – | – | – | -5.4
